Laboratory results published in ChEMBL document CHEMBL4513216, “Probing the Open Global Health Chemical Diversity Library for Multistage-Active Starting Points for Next-Generation Antimalarials” (ACS Infect Dis, 2020).

Assay: Toxicity liver stage against HepG2, at 10uM
Type: cell-based
Set-up: test concentration 10 uM, cell line HepG2-A16-CD81EGFP
Settings: human, HepG2-A16-CD81EGFP cells; read-out: INHIBITION
How it was run: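 Uninfected HepG2-A16-CD81EGFP cells, 3 × 10^3 per well, 1536-well, plated on prespotted compound at 10 μM final, parasite-free screening media added to match infected plates; puromycin 10 μM positive, DMSO 0.5% negative; run in parallel with 48 h PbLuc assay at 37 °C, 5% CO2; viability by CellTiter-Glo luminescence, normalized to controls.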

SMILES | cytotoxicity at 10 µM [%]
CCCS(=O)(=O)N1CCN(Cc2ccco2)CC1 | 4.28
O=C1Nc2ccccc2/C1=C1\CCCCCN1 | 13.6
CSCCC(Nc1nc(C)cc(C)n1)C(=O)NC(C)(C)CO (stereo unspecified) | -5.15
CS(=O)(=O)C1CCN(S(=O)(=O)c2ccc(F)c(F)c2)CC1 | -10.4
CNCc1ccc(Oc2cncc(C)n2)cc1 | 7.1
c1cc(CN2CCc3c(CN4CCCC4)n[nH]c3C2)ccn1 | -10.5
COC(=O)c1cc2c(OC)c(C)c(OC)cc2[nH]1 | -12.8
CN(C)CC(=O)N1CCOCC2(C1)CN(c1ccccc1)C(=O)CO2 (stereo unspecified) | 0.00964
O=C(c1cscn1)N1C[C@@H]2[C@@H](C1)OCC(=O)N2CC1CCCC1 | -10.2
CCNC(=O)c1ncn2c1CN(C)S(=O)(=O)c1ccccc1-2 | -10.1
COC[C@H]1CCC[C@]12CN(C(=O)NCc1ccccc1)CCO2 | -11.6
CCN(CC)CCCNC(=O)C(C)n1cc(Br)cn1 (stereo unspecified) | -3.33
Cc1nn(Cc2ccc(C(=O)NCCCN3CCCC3=O)o2)c(C)c1Cl | -10.2
COc1ccc(C)cc1Nc1nc2c(C)nn(C)c2c(=O)n1C | 3.96
COCc1nc(N(C)C)ncc1C(=O)NC(C)C | 12.8
CC(C(=O)N1CCc2ccccc2C1)n1cc(Br)cn1 (stereo unspecified) | -8.77
O=C(c1ccccc1F)N1CCCC1Cn1c(=O)oc2ccccc21 (stereo unspecified) | 4.49
CCC(=O)N1CCCCC1c1nc(O)c2c(n1)CN(C(C)=O)CC2 (stereo unspecified) | 0.525
Cc1nn(C)cc1NC(=O)CN1CCC(Oc2cnccn2)CC1 | -4.19
CNc1cc(C)nc(C2CCN(CCO)CC2)n1 | 1.56
CC(=O)N1CCC(c2nn(C)c3nccnc23)C1 (stereo unspecified) | -21.1
CN(C)C(=O)CCc1cncc(C2CCCN2Cc2ccccn2)n1 (stereo unspecified) | -3.94
Cc1cc(C2CCCN2C(=O)c2csc(-c3cnn(C)c3)n2)on1 (stereo unspecified) | 15.6

SMILES | cytotoxicity at 10 µM [%]
OCCN(CCO)Cc1ccc(Br)c2cccnc12 | 0.14
CC(C)(C)NC(=O)CNc1ncccn1 | -5.09
c1csc(-c2noc(CCCNC3CCc4ncnn4C3)n2)c1 (stereo unspecified) | -1.36
CNC(=O)Cc1noc(-c2cc3c(s2)CCC(C)(C)C3)n1 | 3.57
N#CCCN(CC1CCOC1)S(=O)(=O)c1c(F)cccc1Cl (stereo unspecified) | -2.58
CCCN(CC(F)(F)F)S(=O)(=O)c1cc(C(N)=O)n(C)c1 | -4.15
Cc1ccc(S(=O)(=O)N2CCOCC2C#N)cc1Br (stereo unspecified) | 6.08
CNC(=O)C1CCCN1C(=O)NCCCc1cccc(F)c1 (stereo unspecified) | 2.75
CC(C)(C)c1nccc(N2CCCCC2CCNS(C)(=O)=O)n1 (stereo unspecified) | 8.83
CC(CNC(=O)c1nnn(-c2ccccc2)c1C(F)(F)F)N(C)C (stereo unspecified) | 2.19
CCNc1cc2c(nn1)CCN(C(=O)C1Cc3ccccc3S1)C2 (stereo unspecified) | -1.4
O=C(Cn1cccc2oc(=O)nc1-2)NCC1Cc2ccccc2O1 (stereo unspecified) | -7.79
CC(C)c1nc(C2CCCN(C(=O)CN(C)S(C)(=O)=O)C2)no1 (stereo unspecified) | -0.304
CCn1nc(C)cc1C(=O)OCCNC(=O)c1ccccc1 | 1.44
O=C(NCC1(O)CCSCC1)c1ccoc1 | -6.61
CCCNC(=O)CCNc1cncc(-n2nc(C)cc2C)n1 | 5.3
CN(CC(=O)N1CCN(c2cnccn2)CC1)c1ccc(Cl)cn1 | -0.487
COCCN1CCCN(C(=O)c2scnc2C)CC1 | 5.27
CC(C)c1ncncc1C(=O)NCCN1CCOCC1 | -0.103
Cc1cc(C(=O)NC2CCN(CC(N)=O)CC2)nn1C(C)(C)C | -5.22
Brc1csc(CNCc2nnc3n2CCC3)c1 | 5.63
Cc1ccc(C(C)(O)CNC(=O)c2scnc2C)o1 (stereo unspecified) | -1.42
COCc1ccccc1CNC(=O)CNc1ccccc1C(C)=O | 3.49

SMILES | cytotoxicity at 10 µM [%]
CCC1CN(c2ncnc3nc[nH]c23)CCO1 (stereo unspecified) | 19.5
O=S(=O)(c1cccnc1)N1CCC(OCCCc2ccccc2)C1 (stereo unspecified) | 9.31
CSCC(=O)NC1CCN(C(C)c2ccccc2)CC1 (stereo unspecified) | 3.63
CCC(CNS(C)(=O)=O)Oc1ccccc1C (stereo unspecified) | 17.3
CCN(C(=O)CN1CCC(c2ccccc2)C1)C1CC1 (stereo unspecified) | 9.4
CC(CO)(NCc1noc(Cc2ccccc2)n1)C1CCCCC1 (stereo unspecified) | -17.2
Nc1cc2c(nn1)CCN(C(=O)c1ccc(Oc3cccnc3)cc1)C2 | 6.27
Cc1cccc(CN(Cc2ccccn2)S(=O)(=O)N(C)C)c1 | -1.74
CCOC(=O)NC1CCCN(Cc2ccc(-n3cncn3)c(C)c2)C1 (stereo unspecified) | 2.12
Cc1[nH]ncc1CCCNC(=O)N1CCOC(C)C1 (stereo unspecified) | 3.14
O=C(NCc1cccnc1N1CCCCC1)c1ccc2c(c1)OCO2 | -3.76
Cc1cc(NS(=O)(=O)c2cnc3onc(C)c3c2)no1 | 4.43
O=C(c1cnc2[nH]c(=O)[nH]c(=O)c2c1)N1CCCC1C1CCCCC1 (stereo unspecified) | -5.94
CC(C)(CNC(=O)OC(C)(C)C)NC(=O)C1CC(=O)N(C2CC2)C1 (stereo unspecified) | 14.3
COCCn1cc(C(=O)N2CCCC2c2cccc(F)c2)ccc1=O (stereo unspecified) | -3.48
Cc1cnc(NC(=O)N2CCCC2)s1 | -13.6
Cn1nc2c(cc1=O)CN(CC(=O)Nc1ccc(Cl)cn1)CC2 | 0.874
CCCS(=O)(=O)NCc1cccnc1OCC | -7.87
O=C(CN(Cc1ccccc1)CC1CCOCC1)Nc1nccs1 | -13.5
CCOc1ncccc1NC(=O)c1cc(C)c(C)s1 | -2.96
Cc1nnc([C@@]23CCO[C@@H]2CCN(Cc2cccc4ccccc24)C3)o1 | -103
CC(=O)Nc1nc(C)c(S(=O)(=O)NCCc2ccccn2)s1 | -5
COc1ccc2c(c1)CC(C(=O)N(C)CCCc1cnn(C)c1)CO2 (stereo unspecified) | -7.55

SMILES | cytotoxicity at 10 µM [%]
Cc1ccc2c(c1)SCC(=O)N2CC(=O)N1CCCC1c1cc(C)on1 (stereo unspecified) | 1.28
CSCC(=O)N1C[C@H](c2ccc(C)o2)[C@@H](N)C1 | 6.6
CCOc1ccc2[nH]c(=O)c(CN3CCC(N4CCCC4)CC3)cc2c1 | -7.83
CCC1CN(Cc2nnc(C3CC3)o2)CCC(=O)N1Cc1ccccc1 (stereo unspecified) | 0.0723
CC1(Cc2ccc3c(c2)OCO3)CCCN(S(=O)(=O)N2CCCC2)C1 (stereo unspecified) | -0.788
COc1ccccc1OC1CN(C(=O)CN(C)Cc2ccncc2)C1 | -3.09
O=C(CCN1CCOC(C(F)(F)F)C1)NCc1ccc(Cl)cc1 (stereo unspecified) | -9.93
O=C(O)C1CN(Cc2cccc(-c3ccccn3)c2)CCO1 (stereo unspecified) | -10.5
COc1nc2ccccc2cc1C1CC(=O)Nc2n[nH]c(C3CCC3)c21 (stereo unspecified) | -13.5
CN(C)S(=O)(=O)NCc1nc(-c2cccc(F)c2)c(-c2ccccn2)[nH]1 | -7.76
CCc1nccn1CCCNC(=O)c1cnn(-c2ccccc2OC)c1 | -17.1
O=C1O[C@@H]2CN(c3ccc(Cl)cn3)C[C@@H]2N1CCc1ccc(F)cc1 | -2.77
O=C(NCc1cc2n(n1)CCCNC2)C1(c2ccccc2)CCCCC1 | -10.6
FC(F)(F)c1ccnc(N2CCCN(Cc3ccccn3)CC2)n1 | -3.5
O=S(=O)(NCc1ccccc1)N(Cc1ccccn1)CC1CCCO1 (stereo unspecified) | 1.62
Cc1nn2c(NCC(=O)NC3CC3)cc(-c3ccccc3)nc2c1C | -5.1
O=C(c1cccc(Cl)c1F)N1CCOC2(CNCCOC2)C1 (stereo unspecified) | -2.06
CC(=O)Nc1ccc(C(=O)Nc2cnc3n2CCCC3)cc1C | 0.271
Cc1ccc(OCC(C)NS(C)(=O)=O)cc1 (stereo unspecified) | 14.8
Cc1cncc(C(=O)N2CCC(Cn3cc(-c4ccsc4)nn3)CC2)c1 | -6.69
CCCc1nc(C)cc(N2CCC3(CCC(=O)N(CC4CC4)C3)CC2)n1 | 14.9
c1cc(COc2ccc(CNC3CCc4ncnn4C3)cc2)ccn1 (stereo unspecified) | -0.279
CCn1ccnc1CN1CCN(CCC(=O)NC2CCCCC2)CC1 | -12.3

SMILES | cytotoxicity at 10 µM [%]
CNS(=O)(=O)c1ccc(C(=O)N2CCCC2c2ccccc2)o1 (stereo unspecified) | -7.67
CS(=O)(=O)c1ccc(CNC(=O)N2CCC(c3ccccc3)CC2)cc1 | -0.884
Cc1cnn(CC(C)NCc2ccc(-n3cccn3)cc2)c1 (stereo unspecified) | 1.44
Cc1ccc(C(=O)NC2CCN(C(=O)Nc3ccccn3)CC2)o1 | 4.86
CCc1ccc(C(=O)N2CCCC(c3noc(CC)n3)C2)o1 (stereo unspecified) | -3.97
Cc1nc(-c2ccc(F)c(F)c2)cc(C2CCNCC2)n1 | 2.04
Cc1ccc2c(n1)N(CCn1cccn1)CCN(C(=O)CC1CC1)C2 | -5.58
Cc1noc(C)c1CN1C[C@H](OCC2CC2)[C@H]2OCCC[C@H]21 | -14.9
COCCNC(=O)[C@H]1C[C@@H]2CCN(Cc3ccncc3)C[C@H]2O1 | 2.6
Cc1cccc(S(=O)(=O)N2CC[C@H]3CO[C@H](CN(C)C)[C@H]3C2)c1 | -92.1
CN(C)C(=O)CO[C@@H]1CN(Cc2ccccc2F)[C@@H]2CCCO[C@@H]21 | -3.81
O=C([C@@H]1C[C@H]2[C@H](CCN2Cc2nccs2)O1)N1CCOCC1 | -8.66
COCCN1C[C@@H]2CN(Cc3cccc(F)c3)CCC[C@]2(C(=O)O)C1 | 0.928
COCCN1CCN(c2ccc(C)nn2)Cc2cccnc21 | -3.68
O=C(NC1CCCC1)[C@H]1C[C@H]2OCC[C@H]2N(Cc2ccoc2)C1 | -77.3
O=C(c1ccc(F)cc1)N1CCN2C[C@H](OCc3ccccn3)C[C@H]2C1 | 2.8
c1csc(CN2CCCn3cnc(COCC4CC4)c3C2)c1 | -74.6
CCc1nc(C)cc(N2CCN(C(=O)[C@@H]3C[C@H]4C=C[C@@H]3C4)CC2)n1 | 5.68
Cc1ccc(C(=O)N2[C@@H]3CC[C@H]2CC(=O)N(C)C3)c(=O)[nH]1 | 4.23
